This note sets out measurements from ChEMBL document CHEMBL3120102, “Structure-based design, synthesis and biological evaluation of novel anthra[1,2-d]imidazole-6,11-dione homologues as potential antitumor agents” (2013).

What all share (format): functional
For one assay, the system named is Malme-3M. Nature of the assay: Cytotoxicity against human MALME-3M cells assessed as growth inhibition after 48 hrs by SRB assay. Conditions: for CC50: read-out: LC50 (the source's name). Put shortly: (§1)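 NCI 60-cell-line five-dose screen at […]. Drug exposure was 48 h, followed by sulforhodamine B protein staining. GI50, TGI and LC50 were calculated against a time-zero control and untreated plates, with dose–response curves plotted from log10 concentration.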

The subject of a further assay is OVCAR-3. The experiment in a line: Cytotoxicity against human OVCAR3 cells assessed as cell growth at 10 uM after 48 hrs by SRB assay. As to conditions: OVCAR-3, 48 h, read-out: Activity. The gist of the method: (§2)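 First stage of the NCI 60 human tumour cell line screen: a single dose is tested against every line. Cell growth is read as cellular protein by sulforhodamine B colorimetry after 48 h of drug exposure, with reference to a time-zero control and to untreated plates.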

For a further assay, the system named is HOP-92. The experiment in a line: Cytotoxicity against human HOP92 cells assessed as growth inhibition after 48 hrs by SRB assay. As to conditions: for GI50 / TGI / CC50: HOP-92, 48 h; for CC50: read-out: LC50 (the source's name). Put shortly: as §1
The test system of another assay is OVCAR-8. The experiment in a line: Cytotoxicity against human OVCAR8 cells assessed as growth inhibition after 48 hrs by SRB assay. As to conditions: for GI50 / LC50 / TGI: OVCAR-8, 48 h. The gist of the method: (§3)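 NCI 60-cell-line screen, five-dose stage: each cell line exposed for 48 h to five concentrations spanning five log steps; cellular protein measured by sulforhodamine B colorimetry. A time-zero cell control and plates without drug are used to derive GI50, TGI and LC50 from log-concentration dose-response curves.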

The next assay has as its system SF-295. Nature of the assay: Cytotoxicity against human SF295 cells assessed as growth inhibition after 48 hrs by SRB assay. As to conditions: for GI50 / LC50 / TGI: SF-295, 48 h. Put shortly:
as §3

The test system of the next assay is CAKI-1. The experiment in a line: Cytotoxicity against human CAKI-1 cells assessed as growth inhibition after 48 hrs by SRB assay. The gist of the method: as §1
The test system of the next assay is SK-MEL-28. Nature of the assay: Cytotoxicity against human SK-MEL-28 cells assessed as growth inhibition after 48 hrs by SRB assay. As to conditions: for GI50 / LC50 / TGI: SK-MEL-28, 48 h. Put shortly:
as §3

The test system of assay [1] is HT-29. Nature of the assay: Cytotoxicity against human HT-29 cells assessed as growth inhibition after 48 hrs by SRB assay. Conditions: for GI50 / TGI / CC50: HT-29, 48 h; for CC50: read-out: LC50 (the source's name). The gist of the method: as §1
The test system of assay [2] is HT-29. The experiment in a line: Cytotoxicity against human HT-29 cells assessed as cell growth at 10 uM after 48 hrs by SRB assay. Conditions: HT-29, 48 h, read-out: Activity.
Another assay deals with MDA-MB-468. The experiment in a line: Cytotoxicity against human MDA-MB-468 cells assessed as cell growth at 10 uM after 48 hrs by SRB assay. Conditions: MDA-MB-468, 48 h, read-out: Activity. Put shortly: as §2

The structures appear in SMILES notation. Where only a bound is given, the exact number is not on record here.

With `CCCSc1nc2ccc3c(c2[nH]1)C(=O)c1ccccc1C3=O`, the GI50 was 4.27 µM in the assay on Malme-3M; 15 µM in the assay with HOP-92; 3.48 µM in the assay on OVCAR-8; 3.19 µM in the assay with SF-295; 3.07 µM with CAKI-1 (CAKI-1, 48 h); more than 100 µM in the assay with SK-MEL-28. For the same molecule, the GI50 in the assay on HT-29 [1] was more than 100 µM. Besides, the TGI is more than 100 µM in the assay with Malme-3M; more than 100 µM in the assay with HOP-92; more than 100 µM with OVCAR-8; 60.2 µM with SF-295; more than 100 µM in the assay on CAKI-1 (CAKI-1, 48 h); more than 100 µM with SK-MEL-28. Also, the TGI with HT-29 [1] is more than 100 µM. Also, the “growth inhibition (GI)” value with Malme-3M, in the assay with HOP-92, with OVCAR-8, with SF-295, in the assay on CAKI-1 and in the assay with SK-MEL-28 was “Dose-dependent effect” in each case. Also, the “growth inhibition (GI)” value in the assay on HT-29 [1] is “Dose-dependent effect”. In addition, the CC50 in the assay on Malme-3M, in the assay on HOP-92 and with HT-29 [1] was more than 100 µM throughout. The growth at 10 µM in the assay on OVCAR-3 is 62.7%; with HT-29 [2] it was 75.1%. In addition, the LC50 is more than 100 µM in the assay on OVCAR-8; more than 100 µM with SF-295; more than 100 µM in the assay with CAKI-1 (CAKI-1, 48 h); more than 100 µM with SK-MEL-28.
In the case of `O=C1c2ccccc2C(=O)c2c1ccc1nc(SCCN3CCCC3)[nH]c21`, in the assay with Malme-3M, the 50% growth inhibitory concentration (GI50) was 14 µM, the concentration for total growth inhibition (TGI) worked out at 28.8 µM, the “growth inhibition (GI)” value is “Dose-dependent effect” and the CC50 worked out at 59.4 µM. Besides, the growth at 10 µM in the assay on MDA-MB-468 was 67.9%. In the assay on OVCAR-8, the “growth inhibition (GI)” value is “Dose-dependent effect”, the GI50 came out at 6.38 µM, the LC50 is more than 100 µM and the total growth inhibition concentration (TGI) was 30.4 µM. Besides, in the assay on SF-295, the “growth inhibition (GI)” value is “Dose-dependent effect”, the GI50 stood at 14.2 µM, the LC50 came out at 60.9 µM and the concentration for total growth inhibition (TGI) came to 29.4 µM. Besides, in the assay with SK-MEL-28, the “growth inhibition (GI)” value was “Dose-dependent effect”, the concentration for 50% growth inhibition (GI50) was determined as 2.2 µM, the LC50 was found to be 9.08 µM and the TGI came out at 4.47 µM. Further, in the assay on HT-29 [1], the “growth inhibition (GI)” value was “Dose-dependent effect”, the 50% growth inhibitory concentration (GI50) was 1.81 µM, the TGI came out at 4.66 µM and the CC50 amounted to 15.2 µM.
Take `CN(C)CCCSc1nc2ccc3c(c2[nH]1)C(=O)c1ccccc1C3=O`: the GI50 was 13.9 µM in the assay with Malme-3M; 6.12 µM in the assay on OVCAR-8; 14.8 µM with SF-295; 0.822 µM in the assay on CAKI-1 (CAKI-1, 48 h); 13.5 µM in the assay with SK-MEL-28; 1.04 µM with HT-29 [1]. For the same molecule, the TGI in the assay on Malme-3M worked out at 27 µM; with OVCAR-8, 21.5 µM; with SF-295 it was 28.4 µM; in the assay with CAKI-1 (CAKI-1, 48 h), 11 µM; with SK-MEL-28, 26.3 µM; with HT-29 [1], 2.61 µM. Also, the “growth inhibition (GI)” value in the assay with Malme-3M, with OVCAR-8, with SF-295, in the assay on CAKI-1, in the assay on SK-MEL-28 and in the assay with HT-29 [1] was “Dose-dependent effect” in each case. In addition, the CC50 turned out to be 52.4 µM in the assay with Malme-3M and 6.53 µM with HT-29 [1]. The growth at 10 µM with OVCAR-3 turned out to be 59.3%; in the assay with HT-29 [2] it was 17.8%.
As to `O=C1c2ccccc2C(=O)c2c1ccc1[nH]c(=S)[nH]c21`, the growth at 10 µM in the assay with OVCAR-3 was found to be 86.9%; with MDA-MB-468 it was 87.7%; in the assay on HT-29 [2] it was 104%.
As for `CCSc1nc2ccc3c(c2[nH]1)C(=O)c1ccccc1C3=O`, the GI50 with Malme-3M was 3.58 µM; in the assay with HOP-92, 90.6 µM; in the assay with OVCAR-8 it was 15.1 µM; with SF-295, 4.17 µM; in the assay with SK-MEL-28, 43.6 µM; in the assay on HT-29 [1], 23.1 µM. For the same molecule, the total growth inhibition concentration (TGI) in the assay with Malme-3M is 94 µM; in the assay on HOP-92, more than 100 µM; in the assay with OVCAR-8 it was more than 100 µM; in the assay with SF-295, 47.4 µM; in the assay on SK-MEL-28, more than 100 µM; with HT-29 [1] it was more than 100 µM. Further, the “growth inhibition (GI)” value in the assay on Malme-3M, with HOP-92, in the assay on OVCAR-8, in the assay with SF-295, in the assay on SK-MEL-28 and with HT-29 [1] was “Dose-dependent effect” each time. In addition, the CC50 with Malme-3M, with HOP-92 and in the assay with HT-29 [1] was more than 100 µM in each case. Besides, the growth at 10 µM in the assay with OVCAR-3 is 69.3%; in the assay on MDA-MB-468, 35.4%; in the assay on HT-29 [2], 75.2%. Also, the LC50 with OVCAR-8, in the assay on SF-295 and in the assay on SK-MEL-28 was more than 100 µM throughout.
On to `O=C1c2ccccc2C(=O)c2c1ccc1nc3n(c21)CCS3`, for which the growth at 10 µM in the assay with MDA-MB-468 was found to be 69.7%.
